Compound activity as filed in PubChem.
hERG rescue – compounds protecting human hERG from proarrhythmic drug block; CHO-hERG, FluxOR thallium flux, dofetilide IC70 present; activation (rescue from dofetilide block), less the hit threshold, % at 10 µM; 310,000 compounds, 0.51% hits; AID 1511;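 active = activation above the mean of controls blocked by dofetilide plus 5 SD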;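 note: thallium influx through hERG after potassium depolarization seen as dye fluorescence rise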
KCNQ1 inh – inhibitors of human KCNQ1 potassium channel; P51787; CHO-K1 KCNQ1, FluxOR thallium flux fluorescence; stronger effect = higher value; B-score at 10 µM; 310,000 compounds, 1.3% hits; AID 2642;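 active = compounds whose thallium flux B-score, printed positive for inhibition, exceeds three library SD while starting fluorescence stays within three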;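 note: channel opened by potassium depolarization with thallium stimulus after 20 min compound exposure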
KCNK3 inh – human KCNK3 channel inhibition, primary screen; 340,000 compounds, 0.84% hits; O14649; B-score at 10 µM; CHO-KCNK3 thallium flux, FluxOR fluorescence; stronger effect = lower value;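 active = B-score under library mean minus 4 SD, starting fluorescence ratio at most library mean plus 5 SD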;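 note: more negative B-score means stronger inhibition of thallium flux through KCNK3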
KCNQ1 act – potentiates or activates the human KCNQ1 potassium channel; CHO-K1 KCNQ1, thallium flux FluxOR fluorescence; stronger effect = higher value; B-score at 10 µM; 310,000 compounds, 0.35% hits;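 active = fluorescence ratio B-score, a plate-corrected score, at least three library SD, with initial intensity B-score within 5 SD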
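assay system = CHO-K1 cells stably expressing KCNQ1 | medium = assay buffer, equal DMSO in all wells | timing = 37 °C overnight plating, 90-min dark dye load, 20-min compound pretreatment | measured by = kinetic FluxOR thallium fluorescence, 10-s 1-Hz baseline, 110-s post-stimulus read | measure = fluorescence change relative to baseline, converted to B score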
KCNK9 block – blocks the human KCNK9 two-pore domain potassium channel; Q9NPC2; B-score at 10 µM; 310,000 compounds, 1.2% hits; AID 488922; HEK293 KCNK9, FluxOR thallium flux fluorescence; stronger effect = lower value;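 active = ratio B-score over 3 SD below the library mean, with starting fluorescence within 5 SD of its mean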;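 note: negative B-score means less thallium flux so channel inhibition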
KCNQ1 block val – reconfirmed blocker of the human KCNQ1 potassium channel; shares compounds with KCNQ1 inh; KCNQ1 cell line, FluxOR thallium flux fluorescence; inhibition, % at 10 µM; 1,600 compounds, 93% hits;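 active = primary screen active, with duplicate mean exceeding buffer control mean plus 3 SD of buffer wells, cut at about 28% in these data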
CHO Tl flux – KCNQ1 inhibitor counter-screen hit in parental CHO cells. shares compounds with KCNQ1 inh. AID 588366. fluorescence ratio (Tl flux) at 10 µM. 1,600 compounds, 21% hits. parental CHO-K1, FluxOR thallium flux fluorescence ratio; stronger effect = lower value; zero means no signal rise above baseline;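 active = mean of duplicate thallium-flux fluorescence ratios in parental host cells more than 5 SD below the buffer control mean, cut at about 0.38 in these data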;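 note: ratio is peak minus minimum fluorescence divided by baseline fluorescence; actives read low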
KCNQ1 ephys val – blocks human KCNQ1 current in automated patch clamp; calls only at 10 µM; 490 compounds, 20% hits; AID 624120; KCNQ1-CHO cells; shares compounds with KCNQ1 inh;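 active = KCNQ1 current drop exceeding 3 SD of negative control wells, seen in both duplicate runs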;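 note: steady state current during a 2 s step from -80 to +40 mV; negative values mean current inhibition and positive values mean potentiation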
KCNQ2 spec – rat KCNQ2 inhibition in KCNQ1 inhibitor specificity screen; shares compounds with KCNQ1 inh; KCNQ2 cells, FluxOR thallium flux fluorescence; inhibition, % at 10 µM; 1,600 compounds, 71% hits;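 active = mean percent inhibition of the KCNQ2 thallium signal more than 5 SD above the buffer-only control wells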;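 note: KCNQ2 expressed in CHO cells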
KCNQ1 KCNE1 spec – selectivity of KCNQ1 inhibitors: inhibition of human KCNQ1/KCNE1 channel; shares compounds with KCNQ1 inh; KCNQ1/KCNE1 cells, FluxOR thallium flux fluorescence; inhibition, % at 10 µM; 1,600 compounds, 77% hits;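 active = mean percent inhibition of duplicate wells above the buffer-only control mean plus 3 SD of those controls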
Target sequence (P51787 whole entry, looked up): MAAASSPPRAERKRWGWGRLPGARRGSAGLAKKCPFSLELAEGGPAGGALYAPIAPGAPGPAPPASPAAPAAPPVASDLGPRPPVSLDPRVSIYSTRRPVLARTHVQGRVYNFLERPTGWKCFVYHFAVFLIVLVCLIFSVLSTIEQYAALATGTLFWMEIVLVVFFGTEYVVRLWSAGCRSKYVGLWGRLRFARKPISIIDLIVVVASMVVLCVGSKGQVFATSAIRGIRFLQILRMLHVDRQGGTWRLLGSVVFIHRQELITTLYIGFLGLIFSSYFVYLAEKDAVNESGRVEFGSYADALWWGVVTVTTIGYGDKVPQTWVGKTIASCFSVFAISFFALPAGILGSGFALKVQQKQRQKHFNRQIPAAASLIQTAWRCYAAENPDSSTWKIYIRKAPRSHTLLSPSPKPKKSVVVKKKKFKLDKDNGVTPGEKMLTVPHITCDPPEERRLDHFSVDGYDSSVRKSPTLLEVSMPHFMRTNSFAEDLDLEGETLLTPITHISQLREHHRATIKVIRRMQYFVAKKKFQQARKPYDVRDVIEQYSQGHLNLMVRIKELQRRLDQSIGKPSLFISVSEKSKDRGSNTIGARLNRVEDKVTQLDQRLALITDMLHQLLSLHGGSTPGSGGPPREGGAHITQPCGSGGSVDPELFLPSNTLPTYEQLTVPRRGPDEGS
Each line names hits and unclear results; the compound was inactive in the other large screens (follow-up assays come after a bar, where shown). Compounds with a hit are over-represented: about 3.1% of the library has one in this group of screens.

Cc1cc2c(=O)n(Cc3ccco3)c(SCC(=O)NCc3ccco3)nc2s1	none
CC(NC(=O)c1cc(COc2ccc3ncccc3c2)on1)c1ccc(F)cc1 (centres undefined)	KCNQ1 inh 10 | KCNQ1 block val 107.5 | CHO Tl flux inactive | KCNQ1 ephys val active | KCNQ2 spec 92.0% | KCNQ1 KCNE1 spec 92.5%
C=CCn1c(/N=C/c2ccc(N(C)C)cc2)nc2ccccc21	none
CC(C)(CO)NCc1c(OCc2ccc(Cl)cc2)ccc2ccccc12	none
Cc1ccc(NC(=O)Cc2nc(COC(=O)Cc3cccc(C(F)(F)F)c3)cs2)cc1	none (no result: hERG rescue, KCNQ1 inh, KCNQ1 act, KCNK9 block)
CC(=Nc1ccccc1)c1sc2ccccc2c1O	none
Cc1ccc(Oc2ccc(S(=O)(=O)N3CCOCC3)cc2C(N)=O)cc1C	none
CC(C)CC(NC(=O)C1CCC(=O)N1C(=O)OCc1ccccc1)C(=O)NC(Cc1ccccc1)C(N)=O (centres undefined)	none
O=S(=O)(Nc1nc2ccccc2nc1N1CCN(c2ccccc2)CC1)c1ccc(F)cc1	KCNQ1 inh 10 | KCNQ1 block val 78.5 | CHO Tl flux inactive | KCNQ2 spec 69.3% | KCNQ1 KCNE1 spec 62.0%
N#Cc1ccccc1NC(=O)C1SC(=Nc2ccccc2)C(C(=O)Nc2ccc(Cl)cc2)=C1N (centres undefined)	KCNQ1 inh 10 | KCNQ1 block val 112.5 | CHO Tl flux inactive | KCNQ1 ephys val inactive | KCNQ2 spec 97.3% | KCNQ1 KCNE1 spec 82.0%
CC(C)Cn1c(=O)c(C(=O)Nc2ccccc2S(N)(=O)=O)c(O)c2ccccc21	KCNQ1 inh 8 | KCNQ1 block val 117.5 | CHO Tl flux inactive | KCNQ2 spec 63.3% | KCNQ1 KCNE1 spec 148.0%
O=C1/C(=C\c2cc(Br)cc(Br)c2O)SC(=S)N1Cc1ccccc1	none
COc1ccc(C2c3ccsc3CCN2C(=O)C(C)(C)C)cc1 (centres undefined)	KCNQ1 inh 8 | KCNQ1 block val 116.5 | CHO Tl flux 0.374 | KCNQ2 spec 82.0% | KCNQ1 KCNE1 spec 152.0%
CCCCCCCN1C2=NCCCN2c2ccccc21	KCNQ1 inh 7 | KCNQ1 block val 50.5 | CHO Tl flux inactive | KCNQ2 spec inactive | KCNQ1 KCNE1 spec 55.0%
CC(NS(=O)(=O)OCC(Cl)(Cl)Cl)c1ccc(Br)cc1 (centres undefined)	KCNQ1 inh 7 | KCNQ1 block val 126.5 | CHO Tl flux inactive | KCNQ1 ephys val inactive | KCNQ2 spec 73.3% | KCNQ1 KCNE1 spec 104.0%
C=C1CC[C@@H]2[C@](C)(CCC[C@@]2(C)/C=C/[C@@H](O)C(C)(C)O)[C@H]1CC(=O)NCCS(=O)(=O)O	none (no result: hERG rescue, KCNQ1 inh, KCNQ1 act, KCNK9 block)
Cc1cc(OCC(=O)C(C)(C)C)c2c(-c3ccccc3)cc(=O)oc2c1	none
CC(NCc1ccc([N+](=O)[O-])cc1)C1COc2ccccc2O1 (centres undefined)	none
Clc1cccc(Cl)c1/C=C/c1ccn[nH]1	none
CC(=O)c1ccc(CCCc2ccc(C(C)=O)cc2)cc1	none (no result: hERG rescue, KCNQ1 inh, KCNQ1 act, KCNK9 block)
CCc1nnc(NC(=O)CCC(=O)N2CCN(Cc3ccc(OC)c(F)c3)CC2)s1	none
Nc1ccc(Sc2cnn(-c3ccccc3)c(=O)c2Cl)cc1	none
Cc1cc(NC(=O)CSc2nc(C)c(C)n2CC(C)C)no1	none (no result: hERG rescue, KCNQ1 inh, KCNQ1 act, KCNK9 block)
Cc1ccc(N(C(=O)c2ccco2)C(C(=O)NC2CCCC2)c2ccco2)c(C)c1 (centres undefined)	KCNQ1 inh 7 | KCNQ1 block val 81.5 | CHO Tl flux inactive | KCNQ2 spec 75.7% | KCNQ1 KCNE1 spec 61.0%
OCCNc1c2ccccc2nc2c(F)c(F)c(F)c(F)c12	KCNQ1 inh 6 | KCNQ1 block val 84.0 | CHO Tl flux 0.372 | KCNQ2 spec 105.0% | KCNQ1 KCNE1 spec 101.0%
N#CC1=C(N)NC(SCc2ccc(Cl)cc2)=C(C#N)C12CCCCC2	KCNQ1 inh 16 | KCNQ1 block val 151.0 | CHO Tl flux 0.376 | KCNQ2 spec 121.3% | KCNQ1 KCNE1 spec 185.0%
Cc1ccc(NS(=O)(=O)c2ccc(C)c(C(=O)NCC(c3ccccc3)N(C)C)c2)cc1 (centres undefined)	none (no result: hERG rescue, KCNQ1 inh, KCNQ1 act, KCNK9 block)
O=C(NCCC(=O)N1CCC2(CC1)NCCc1[nH]cnc12)c1cccc(Br)c1	none
CC(NCC(=O)Nc1cc(S(=O)(=O)N2CCOCC2)ccc1Cl)c1ccc(Cl)cc1Cl (centres undefined)	KCNQ1 inh 7 | KCNQ1 block val 70.0 | CHO Tl flux inactive | KCNQ2 spec 60.3% | KCNQ1 KCNE1 spec 91.5%
CCC(CC)c1nnc(NC(=O)CN2C(=O)NC3(CCCC3)C2=O)s1	none
Cc1cccc(C)c1OCc1cc(C(=O)N2CCC(c3ccncc3)CC2)no1	KCNQ1 inh 7 | KCNQ1 block val 113.0 | CHO Tl flux inactive | KCNQ1 ephys val inactive | KCNQ2 spec 69.0% | KCNQ1 KCNE1 spec 35.0%
CC1CN(c2ncnc3c2c(-c2ccccc2)cn3-c2ccc(F)cc2)CC(C)O1 (centres undefined)	KCNQ1 inh 9 | KCNQ1 block val 138.5 | CHO Tl flux inactive | KCNQ1 ephys val inactive | KCNQ2 spec 134.7% | KCNQ1 KCNE1 spec 137.5%
O=C(Nc1ccc(F)cc1)c1cc(S(=O)(=O)Nc2ccc(F)cc2)cs1	KCNQ1 inh 7 | KCNQ1 block val 66.5 | CHO Tl flux inactive | KCNQ2 spec 62.3% | KCNQ1 KCNE1 spec inactive
Cc1nc2c(-c3ccccc3)c(C)nn2c(N)c1-c1ccccc1	KCNQ1 inh 7 | KCNQ1 block val active | CHO Tl flux inactive | KCNQ1 ephys val inactive | KCNQ2 spec inactive | KCNQ1 KCNE1 spec inactive
CC(C)NC(=O)c1ccccc1NS(=O)(=O)c1ccc(Br)s1	KCNQ1 inh 8 | KCNQ1 block val inactive | CHO Tl flux inactive | KCNQ2 spec inactive | KCNQ1 KCNE1 spec 55.5%
COc1ccc(N/C=C2\CCc3ccccc3C2=O)cc1	KCNQ1 inh 6 | KCNQ1 block val 50.0 | CHO Tl flux inactive | KCNQ2 spec 112.0% | KCNQ1 KCNE1 spec 114.5%
